Experimental data taken from ChEMBL document CHEMBL4014350, “Alkoxyurea-Based Histone Deacetylase Inhibitors Increase Cisplatin Potency in Chemoresistant Cancer Cell Lines” (J Med Chem, 2017).
pIC50: −log10 of the molar value.

Key:
A2780 = assay: Antiproliferative activity against human A2780 cells measured after 72 hrs by MTT assay; assay type: functional, cell-based; settings: A2780, 72 h
CAL-27 [1] = assay: Antiproliferative activity against human CAL27 cells measured after 72 hrs by MTT assay; assay type: functional, cell-based; settings: CAL-27, 72 h
A2780cisR = assay: Antiproliferative activity against human A2780cisR cells measured after 72 hrs by MTT assay; assay type: functional, cell-based
[2] = Antiproliferative activity against human Cal27CisR cells measured after 72 hrs by MTT assay; assay type: functional, cell-based
[3] = Inhibition of HDAC in human A2780 cells using Boc-Lys(epsilon-Ac)-AMC as substrate preincubated for 18 hrs followed by substrate addition measured after 3 hrs by fluorescence assay; assay type: cell-based
[4] = Inhibition of HDAC in human CAL27 cells using Boc-Lys(epsilon-Ac)-AMC as substrate preincubated for 18 hrs followed by substrate addition measured after 3 hrs by fluorescence assay; assay type: cell-based; settings: CAL-27
[5] = Inhibition of HDAC in human A2780CisR cells using Boc-Lys(epsilon-Ac)-AMC as substrate preincubated for 18 hrs followed by substrate addition measured after 3 hrs by fluorescence assay; assay type: cell-based
[6] = Inhibition of HDAC in human Cal27CisR cells using Boc-Lys(epsilon-Ac)-AMC as substrate preincubated for 18 hrs followed by substrate addition measured after 3 hrs by fluorescence assay; assay type: cell-based
Homo sapiens = organism: Homo sapiens; assay: Selectivity ratio of IC50 for HDAC in human A2780 cells to IC50 for HDAC in human A2780CisR cells; assay type: cell-based
CAL-27 [7] = assay: Potentiation of cisplatin-induced cytotoxicity against human CAL27 cells assessed as decrease in cell viability at 10 uM preincubated for 48 hrs followed by cisplatin treatment measured after 72 hrs by MTT assay relative to cisplatin alone; assay type: functional
In short: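 Cells were preincubated 48 h with HDAC inhibitor, then cisplatin was added over a concentration range for 72 h, with MTT read-out. Shift factor is cisplatin-alone IC50 divided by combination IC50. Data are mean ± SEM of pooled data from at least three independent experiments, each in triplicate. Significance was by t test (p < 0.05).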

Histone deacetylase 1 = Histone deacetylase 1 (Homo sapiens, UniProt Q13547); assay: Inhibition of recombinant full length human C-terminal FLAG/His-tagged HDAC1 expressed in baculovirus infected sf9 cells using Z-(Ac)Lys-AMC as substrate measured after 90 mins by fluorescence assay
Chain of Histone deacetylase 1 (Q13547 whole entry): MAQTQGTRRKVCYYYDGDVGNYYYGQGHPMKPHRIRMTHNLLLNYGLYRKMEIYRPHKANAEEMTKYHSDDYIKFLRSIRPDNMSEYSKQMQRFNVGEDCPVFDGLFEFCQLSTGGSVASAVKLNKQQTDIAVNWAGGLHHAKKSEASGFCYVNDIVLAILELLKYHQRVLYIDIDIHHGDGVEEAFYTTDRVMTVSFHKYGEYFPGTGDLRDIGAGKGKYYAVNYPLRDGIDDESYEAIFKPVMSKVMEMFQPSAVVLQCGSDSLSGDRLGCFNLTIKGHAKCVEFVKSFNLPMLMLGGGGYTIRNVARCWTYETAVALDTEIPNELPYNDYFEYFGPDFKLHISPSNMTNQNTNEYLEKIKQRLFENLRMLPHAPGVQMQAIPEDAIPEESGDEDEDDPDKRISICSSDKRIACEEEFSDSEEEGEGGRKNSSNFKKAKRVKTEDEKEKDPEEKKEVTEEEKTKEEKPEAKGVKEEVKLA

[8] = biological target: T1, Protein deacetylase HDAC6 (Homo sapiens, UniProt Q9UBN7); assay: Inhibition of full length human recombinant N-terminal GST-tagged HDAC6 expressed in baculovirus infected sf9 cells Z-(Ac)Lys-AMC as substrate measured after 90 mins by fluorescence assay
T1 sequence (Q9UBN7 whole entry): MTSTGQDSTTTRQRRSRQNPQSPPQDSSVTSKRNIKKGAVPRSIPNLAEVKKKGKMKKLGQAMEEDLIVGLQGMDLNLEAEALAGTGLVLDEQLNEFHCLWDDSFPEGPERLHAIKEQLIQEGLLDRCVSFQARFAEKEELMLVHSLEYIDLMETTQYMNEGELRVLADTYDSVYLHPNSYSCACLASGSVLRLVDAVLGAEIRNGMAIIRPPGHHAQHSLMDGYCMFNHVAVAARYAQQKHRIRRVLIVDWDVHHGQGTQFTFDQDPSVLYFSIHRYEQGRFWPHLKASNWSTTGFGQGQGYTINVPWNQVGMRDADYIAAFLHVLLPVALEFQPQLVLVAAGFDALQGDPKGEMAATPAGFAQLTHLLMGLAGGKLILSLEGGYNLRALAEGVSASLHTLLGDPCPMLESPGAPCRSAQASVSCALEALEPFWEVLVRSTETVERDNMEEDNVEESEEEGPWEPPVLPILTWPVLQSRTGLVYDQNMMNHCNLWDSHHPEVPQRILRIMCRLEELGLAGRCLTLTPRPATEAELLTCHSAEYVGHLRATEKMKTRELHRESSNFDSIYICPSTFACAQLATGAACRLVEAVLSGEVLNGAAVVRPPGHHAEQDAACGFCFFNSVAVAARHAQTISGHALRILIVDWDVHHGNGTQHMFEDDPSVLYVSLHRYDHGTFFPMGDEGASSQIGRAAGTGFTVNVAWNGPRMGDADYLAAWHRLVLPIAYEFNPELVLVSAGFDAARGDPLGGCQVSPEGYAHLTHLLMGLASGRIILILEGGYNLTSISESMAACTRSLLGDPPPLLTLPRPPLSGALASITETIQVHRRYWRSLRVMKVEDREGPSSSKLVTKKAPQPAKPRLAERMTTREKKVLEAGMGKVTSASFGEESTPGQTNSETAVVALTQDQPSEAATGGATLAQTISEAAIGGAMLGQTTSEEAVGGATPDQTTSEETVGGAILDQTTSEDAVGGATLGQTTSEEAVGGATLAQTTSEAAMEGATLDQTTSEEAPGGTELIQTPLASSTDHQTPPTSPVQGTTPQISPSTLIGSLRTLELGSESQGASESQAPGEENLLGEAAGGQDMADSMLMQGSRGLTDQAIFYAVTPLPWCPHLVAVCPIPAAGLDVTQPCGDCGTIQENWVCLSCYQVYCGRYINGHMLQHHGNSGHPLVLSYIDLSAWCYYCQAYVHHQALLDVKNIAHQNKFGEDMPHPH

Histone deacetylase 8 = biological target: T2, Histone deacetylase 8 (Homo sapiens, UniProt Q9BY41); assay: Inhibition of human HDAC8 using Z-L-Lys(epsilon-trifluoroacetyl)-AMC as substrate measured after 90 mins by fluorescence assay
T2 sequence (Q9BY41 whole entry): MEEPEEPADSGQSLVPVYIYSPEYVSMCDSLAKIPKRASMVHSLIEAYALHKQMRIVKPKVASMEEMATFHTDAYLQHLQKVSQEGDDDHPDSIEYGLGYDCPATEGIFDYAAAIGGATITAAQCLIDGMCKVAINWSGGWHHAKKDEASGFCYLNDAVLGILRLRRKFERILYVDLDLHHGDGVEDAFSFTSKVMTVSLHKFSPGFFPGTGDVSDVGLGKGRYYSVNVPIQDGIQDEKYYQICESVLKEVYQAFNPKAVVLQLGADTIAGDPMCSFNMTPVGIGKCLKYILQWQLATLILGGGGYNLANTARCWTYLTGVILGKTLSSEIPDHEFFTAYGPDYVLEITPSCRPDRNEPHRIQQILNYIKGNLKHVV

Histone deacetylase 4 = Histone deacetylase 4 (Homo sapiens, UniProt P56524); assay: Inhibition of recombinant human N-terminal GST-tagged/C-terminal His-tagged HDAC4 expressed in insect cells using Boc-K(Ac)-AMC as substrate by fluorescence assay
Chain of Histone deacetylase 4 (P56524 whole entry): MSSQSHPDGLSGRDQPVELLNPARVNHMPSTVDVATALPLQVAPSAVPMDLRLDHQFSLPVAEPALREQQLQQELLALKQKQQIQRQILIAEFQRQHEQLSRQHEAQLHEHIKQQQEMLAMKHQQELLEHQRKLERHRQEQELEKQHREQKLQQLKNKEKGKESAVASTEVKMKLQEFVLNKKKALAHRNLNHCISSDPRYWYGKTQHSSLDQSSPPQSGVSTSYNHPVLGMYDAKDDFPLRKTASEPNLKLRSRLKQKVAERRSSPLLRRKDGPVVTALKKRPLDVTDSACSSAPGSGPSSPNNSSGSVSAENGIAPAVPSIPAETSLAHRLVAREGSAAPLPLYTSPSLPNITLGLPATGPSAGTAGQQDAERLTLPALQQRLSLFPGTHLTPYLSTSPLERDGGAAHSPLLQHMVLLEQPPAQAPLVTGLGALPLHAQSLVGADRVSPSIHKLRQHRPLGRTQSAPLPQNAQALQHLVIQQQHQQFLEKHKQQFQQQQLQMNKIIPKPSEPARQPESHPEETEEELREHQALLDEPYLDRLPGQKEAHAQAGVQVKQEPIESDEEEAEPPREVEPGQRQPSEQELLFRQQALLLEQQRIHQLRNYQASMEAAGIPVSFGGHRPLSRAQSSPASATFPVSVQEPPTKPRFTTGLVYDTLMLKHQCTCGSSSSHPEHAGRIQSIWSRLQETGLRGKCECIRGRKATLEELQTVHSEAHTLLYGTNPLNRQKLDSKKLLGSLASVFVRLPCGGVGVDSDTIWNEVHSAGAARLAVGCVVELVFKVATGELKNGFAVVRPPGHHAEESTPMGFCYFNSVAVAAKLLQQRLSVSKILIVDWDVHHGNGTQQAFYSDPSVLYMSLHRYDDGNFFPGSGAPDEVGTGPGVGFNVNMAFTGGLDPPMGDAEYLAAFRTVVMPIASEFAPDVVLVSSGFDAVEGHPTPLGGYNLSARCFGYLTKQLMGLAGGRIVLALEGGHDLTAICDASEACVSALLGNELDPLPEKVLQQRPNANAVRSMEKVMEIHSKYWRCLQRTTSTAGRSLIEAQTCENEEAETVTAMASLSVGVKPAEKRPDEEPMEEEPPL

## O=C(CCCCCONC(=O)Nc1cccc2cccnc12)NO
A2780
  pIC50: 5.52
CAL-27 [1]
  pIC50: 5.96
A2780cisR
  pIC50: 6.00
[2]
  pIC50: 5.66
[3]
  pIC50: 5.68
[4]
  pIC50: 6.05
[5]
  pIC50: 6.05
[6]
  pIC50: 6.05
Homo sapiens
  Ratio IC50: 2 to 3.4

## O=C(CCCCCONC(=O)Nc1ccc2ccccc2c1)NO
A2780
  pIC50: 5.85
CAL-27 [1]
  pIC50: 5.77
A2780cisR
  pIC50: 5.80
[2]
  pIC50: 5.64
[3]
  pIC50: 5.29
[4]
  pIC50: 6.00
[5]
  pIC50: 5.80
[6]
  pIC50: 6.00
Homo sapiens
  Ratio IC50: 2 to 3.4

## CN1CCc2c(c3ccccc3n2Cc2ccc(C(=O)NO)cc2)C1 [TUBASTATIN A]
CAL-27 [1]
  pIC50: 5.34
[2]
  pIC50: 4.97
[4]
  pIC50: 4.79
[6]
  pIC50: 4.92
CAL-27 [7]
  fold change (FC): 1.1

## COc1cc(NC(=O)NOCCCCCC(=O)NO)c2nc(OC(C)C)cc(C)c2c1Oc1cccc(C(F)(F)F)c1
A2780
  pIC50: 5.77
CAL-27 [1]
  pIC50: 5.41
A2780cisR
  pIC50: 5.44
[2]
  pIC50: 5.54
[3]
  pIC50: 3.83
[4]
  pIC50: 3.97
[6]
  pIC50: 4.25

## Cc1ccc2cccc(NC(=O)NOCCCCCC(=O)NO)c2n1
A2780
  pIC50: 5.37
CAL-27 [1]
  pIC50: 5.66
A2780cisR
  pIC50: 5.89
[2]
  pIC50: 5.33
[3]
  pIC50: 5.48
[4]
  pIC50: 5.47
[5]
  pIC50: 5.77
[6]
  pIC50: 5.55
Homo sapiens
  Ratio IC50: 2 to 3.4

## O=C(CCCCCCC(=O)Nc1ccccc1)NO [VORINOSTAT]
[3]
  pIC50: 5.77

## O=C(CCCCCONC(=O)Nc1cccc2ccccc12)NO
CAL-27 [1]
  pIC50: 5.80
A2780cisR
  pIC50: 5.10
[2]
  pIC50: 5.41
[3]
  pIC50: 5.96
[4]
  pIC50: 5.96
[5]
  pIC50: 6.05
[6]
  pIC50: 6.00

## O=C(CCCCCONC(=O)Nc1cnc2ccccc2c1)NO
CAL-27 [1]
  pIC50: 5.52
A2780cisR
  pIC50: 4.94
[2]
  pIC50: 5.27
[3]
  pIC50: 5.96
[4]
  pIC50: 5.89
[5]
  pIC50: 6.05
[6]
  pIC50: 5.89
Histone deacetylase 1
  pIC50: 6.72
[8]
  pIC50: 7.29
Histone deacetylase 8
  pIC50: 4.95
Histone deacetylase 4
  pIC50: < 5.00

## O=C(CCCCCONC(=O)Nc1ccc2ncccc2c1)NO
A2780
  pIC50: 4.56
CAL-27 [1]
  pIC50: 5.24
A2780cisR
  pIC50: 4.98
[2]
  pIC50: 5.12
[3]
  pIC50: 5.62
[4]
  pIC50: 5.85
[5]
  pIC50: 5.70
[6]
  pIC50: 5.96

## CN(O)C(=O)CCCCCONC(=O)Nc1cccc2ccccc12
A2780
  pIC50: 4.33
CAL-27 [1]
  pIC50: 4.36
A2780cisR
  pIC50: 4.35
[2]
  pIC50: 4.18
[4]
  pIC50: 3.72
[6]
  pIC50: 3.69
